The structures appear in SMILES notation. ≈ marks a conversion by molar mass, not a printed value.

Holding throughout (format): functional
The subject of assay [1] is Pseudomonas aeruginosa. Kind of assay: Antibacterial activity against Pseudomonas aeruginosa assessed as inhibition of bacterial growth after 24 hrs by CLSI protocol based two fold serial dilution method. The essentials: (§1)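 Two-fold serial broth dilution in 96-well plates following CLSI; MIC (mM) taken as the lowest concentration giving complete growth inhibition; MIC values from three independent experiments.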

Assay [2] concerns Candida parapsilosis. The assay is described as follows: Antifungal activity against Candida parapsilosis ATCC 22019 assessed as inhibition of fungal growth after 24 hrs by CLSI protocol based two fold serial dilution method. To be noted: Lodderomyces parapsilosis. The essentials: as §1
For assay [3], the system named is Aspergillus fumigatus. The assay is described as follows: Antifungal activity against Aspergillus fumigatus assessed as inhibition of fungal growth after 24 hrs by CLSI protocol based two fold serial dilution method. The essentials: as §1
Assay [4] relates to Candida tropicalis. The assay is described as follows: Antifungal activity against Candida tropicalis assessed as inhibition of fungal growth after 24 hrs by CLSI protocol based two fold serial dilution method. The essentials: as §1
In assay [5] the test system is Candida albicans. Kind of assay: Antifungal activity against Candida albicans ATCC 90023 assessed as inhibition of fungal growth after 24 hrs by CLSI protocol based two fold serial dilution method. The essentials:
as §1

The subject of assay [6] is Candida albicans. The assay is described as follows: Antifungal activity against Candida albicans assessed as inhibition of fungal growth after 24 hrs by CLSI protocol based two fold serial dilution method. The essentials: as §1
Assay [7] relates to Acinetobacter baumannii. Kind of assay: Antibacterial activity against Acinetobacter baumannii assessed as inhibition of bacterial growth after 24 hrs by CLSI protocol based two fold serial dilution method. The essentials:
as §1

The subject of assay [8] is Pseudomonas aeruginosa. The assay is described as follows: Antibacterial activity against Pseudomonas aeruginosa ATCC 27853 assessed as inhibition of bacterial growth after 24 hrs by CLSI protocol based two fold serial dilution method. Put shortly: as §1
The subject of assay [9] is Escherichia coli. The assay is described as follows: Antibacterial activity against Escherichia coli ATCC 25922 assessed as inhibition of bacterial growth after 24 hrs by CLSI protocol based two fold serial dilution method. The essentials:
as §1

Assay [10] deals with Escherichia coli. Kind of assay: Antibacterial activity against Escherichia coli assessed as inhibition of bacterial growth after 24 hrs by CLSI protocol based two fold serial dilution method. Put shortly:
as §1

Assay [11] relates to Klebsiella pneumoniae. The assay is described as follows: Antibacterial activity against Klebsiella pneumoniae assessed as inhibition of bacterial growth after 24 hrs by CLSI protocol based two fold serial dilution method. Put shortly: as §1
For assay [12], the system named is Staphylococcus aureus. The assay is described as follows: Antibacterial activity against Staphylococcus aureus ATCC 29213 assessed as inhibition of bacterial growth after 24 hrs by CLSI protocol based two fold serial dilution method.
Assay [13] relates to Staphylococcus aureus. Kind of assay: Antibacterial activity against Staphylococcus aureus ATCC 25923 assessed as inhibition of bacterial growth after 24 hrs by CLSI protocol based two fold serial dilution method. Put shortly: as §1
Assay [14] has as its system Staphylococcus aureus. Kind of assay: Antibacterial activity against Staphylococcus aureus assessed as inhibition of bacterial growth after 24 hrs by CLSI protocol based two fold serial dilution method. The essentials: as §1
Assay [15] has as its system Enterococcus faecalis. The assay is described as follows: Antibacterial activity against Enterococcus faecalis assessed as inhibition of bacterial growth after 24 hrs by CLSI protocol based two fold serial dilution method. Put shortly: as §1
The test system of assay [16] is Staphylococcus aureus. Kind of assay: Antibacterial activity against methicillin-resistant Staphylococcus aureus N315 assessed as inhibition of bacterial growth after 24 hrs by CLSI protocol based two fold serial dilution method.

In general, MIC refers to the least concentration at which growth counts as inhibited. As to `CCCCCCCCCCN1CCN(c2cc3c(cc2F)c(=O)c(-c2csc(N)n2)cn3CC)CC1`, the MIC amounted to 499 µM (≈ 256 µg/mL) in assay [1]; 249 µM (≈ 128 µg/mL) in assay [2]; 125 µM (≈ 64.2 µg/mL) in [3]; 499 µM (≈ 256 µg/mL) in [4]; 997 µM (≈ 512 µg/mL) in [5]; 997 µM (≈ 512 µg/mL) in assay [6]. Further, the MIC is 249 µM (≈ 128 µg/mL) in [7]; 249 µM (≈ 128 µg/mL) in [8]; 499 µM (≈ 256 µg/mL) in [9]; 499 µM (≈ 256 µg/mL) in assay [10]; 499 µM (≈ 256 µg/mL) in assay [11]; 997 µM (≈ 512 µg/mL) in [12]. The minimal inhibitory concentration (MIC) in assay [13] is 499 µM (≈ 256 µg/mL); in assay [14], 499 µM (≈ 256 µg/mL); in [15] it was 499 µM (≈ 256 µg/mL); in [16] it was 997 µM (≈ 512 µg/mL).

`CCn1cc(-c2csc(N)n2)c(=O)c2cc(F)c(N3CCN(C=O)CC3)cc21`: the MIC amounted to 638 µM (≈ 256 µg/mL) in [1]; 160 µM (≈ 64.2 µg/mL) in [2]; 638 µM (≈ 256 µg/mL) in assay [3]; 638 µM (≈ 256 µg/mL) in assay [4]; 166 µM (≈ 66.6 µg/mL) in assay [5]; 160 µM (≈ 64.2 µg/mL) in assay [6]. The MIC in [7] came to 319 µM (≈ 128 µg/mL); in [8], 80 µM (≈ 32.1 µg/mL); in assay [9], 160 µM (≈ 64.2 µg/mL); in assay [10], 638 µM (≈ 256 µg/mL); in [11] it was 319 µM (≈ 128 µg/mL); in assay [12], 638 µM (≈ 256 µg/mL). In addition, the MIC in [13] worked out at 160 µM (≈ 64.2 µg/mL); in assay [14], 638 µM (≈ 256 µg/mL); in assay [15] it was 319 µM (≈ 128 µg/mL); in assay [16], 638 µM (≈ 256 µg/mL).

`CCOC(=O)CN1CCN(c2cc3c(=O)c(-c4csc(N)n4)cn(CC)c3cc2Cl)CC1`: the MIC in assay [1] was 269 µM (≈ 128 µg/mL); in assay [2], 135 µM (≈ 64.3 µg/mL); in [3], 539 µM (≈ 257 µg/mL); in assay [4] it was 135 µM (≈ 64.3 µg/mL); in assay [5], 67 µM (≈ 31.9 µg/mL); in assay [6], 269 µM (≈ 128 µg/mL). Also, the MIC was 135 µM (≈ 64.3 µg/mL) in [7]; 269 µM (≈ 128 µg/mL) in [8]; 1080 µM (≈ 513 µg/mL) in assay [9]; 269 µM (≈ 128 µg/mL) in assay [10]; 67 µM (≈ 31.9 µg/mL) in [11]; 539 µM (≈ 257 µg/mL) in [12]. The minimum inhibitory concentration (MIC) in assay [13] came to 135 µM (≈ 64.3 µg/mL); in [14], 135 µM (≈ 64.3 µg/mL); in assay [15], 539 µM (≈ 257 µg/mL); in assay [16], 67 µM (≈ 31.9 µg/mL).

On to `CCn1cc(-c2csc(N)n2)c(=O)c2cc(F)c(N3CCN(CC(C)O)CC3)cc21` (stereo unspecified), for which the MIC worked out at 148 µM (≈ 63.9 µg/mL) in assay [1]; 148 µM (≈ 63.9 µg/mL) in assay [2]; 37 µM (≈ 16 µg/mL) in assay [3]; 297 µM (≈ 128 µg/mL) in assay [4]; 148 µM (≈ 63.9 µg/mL) in assay [5]; 148 µM (≈ 63.9 µg/mL) in assay [6]. Besides, the MIC in assay [7] was 19 µM (≈ 8.2 µg/mL); in assay [8], 5 µM (≈ 2.16 µg/mL); in assay [9], 37 µM (≈ 16 µg/mL); in assay [10], 594 µM (≈ 256 µg/mL); in [11], 9 µM (≈ 3.88 µg/mL); in assay [12], 148 µM (≈ 63.9 µg/mL). Moreover, the minimum inhibitory concentration (MIC) in assay [13] was determined as 148 µM (≈ 63.9 µg/mL); in assay [14], 37 µM (≈ 16 µg/mL); in assay [15], 297 µM (≈ 128 µg/mL); in assay [16], 148 µM (≈ 63.9 µg/mL).

For `CCCCCCCCN1CCN(c2cc3c(cc2F)c(=O)c(-c2csc(N)n2)cn3CC)CC1`, the MIC was found to be 264 µM (≈ 128 µg/mL) in [1]; 264 µM (≈ 128 µg/mL) in assay [2]; 16 µM (≈ 7.77 µg/mL) in assay [3]; 264 µM (≈ 128 µg/mL) in assay [4]; 1060 µM (≈ 512 µg/mL) in assay [5]; 1060 µM (≈ 512 µg/mL) in assay [6]. For the same compound, the minimal inhibitory concentration (MIC) worked out at 528 µM (≈ 256 µg/mL) in assay [7]; 264 µM (≈ 128 µg/mL) in assay [8]; 1060 µM (≈ 512 µg/mL) in assay [9]; 264 µM (≈ 128 µg/mL) in assay [10]; 264 µM (≈ 128 µg/mL) in assay [11]; 528 µM (≈ 256 µg/mL) in assay [12]. The minimum inhibitory concentration (MIC) in [13] was found to be 264 µM (≈ 128 µg/mL); in assay [14] it was 264 µM (≈ 128 µg/mL); in assay [15] it was 528 µM (≈ 256 µg/mL); in assay [16], 528 µM (≈ 256 µg/mL).

In the case of `C=CCN1CCN(c2cc3c(cc2F)c(=O)c(-c2csc(N)n2)cn3CC)CC1`, the minimal inhibitory concentration (MIC) came to 155 µM (≈ 64.1 µg/mL) in assay [1]; 155 µM (≈ 64.1 µg/mL) in assay [2]; 77 µM (≈ 31.8 µg/mL) in assay [3]; 155 µM (≈ 64.1 µg/mL) in [4]; 77 µM (≈ 31.8 µg/mL) in [5]; 77 µM (≈ 31.8 µg/mL) in [6]. The minimal inhibitory concentration (MIC) is 77 µM (≈ 31.8 µg/mL) in assay [7]; 155 µM (≈ 64.1 µg/mL) in [8]; 155 µM (≈ 64.1 µg/mL) in assay [9]; 77 µM (≈ 31.8 µg/mL) in [10]; 77 µM (≈ 31.8 µg/mL) in assay [11]; 39 µM (≈ 16.1 µg/mL) in assay [12]. Besides, the MIC in assay [13] worked out at 19 µM (≈ 7.86 µg/mL); in [14] it was 155 µM (≈ 64.1 µg/mL); in [15], 155 µM (≈ 64.1 µg/mL); in assay [16] it was 78 µM (≈ 32.3 µg/mL).

Values taken from ChEMBL document CHEMBL4665627 (Eur J Med Chem, 2019).
